Results taken from article PMC7729281 (Biochemistry, 2020).
Where “and” joins values, the source holds several entries; their conditions need not be identical. Equal values may be shown once. Read-outs that look alike come from different tables or passages of the source. Values belong to the molecule of their own block, whether it stands above or below them.

Key:
human platelets [1] = experiment: Collagen-stimulated platelet aggregation; assay type: cell-based; settings: 10 min incubation, collagen 0.25 μg/mL
Procedure, shortened: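 Washed human platelets were isolated by serial centrifugation and resuspended in Tyrode's buffer at 3 × 10^8/mL. They were preincubated with test compound (1–10 μM) for 10 min at 37 °C, then stimulated with 0.25 μg/mL collagen while stirring at 1100 rpm. Maximum aggregation was read as the light-transmittance change, mean ± SEM of 3–5 independent experiments. Comparison versus vehicle used one-way ANOVA with Dunnett's test.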

h12-LOX [2] = target: T1, h12-LOX (Homo sapiens, UniProt P18054); experiment: Allosteric modulation of 14S-HpDHA epoxidation by h12-LOX; assay type: biochemical; settings: 1 μM 14S-HpDHA
T1 sequence (P18054 1-663): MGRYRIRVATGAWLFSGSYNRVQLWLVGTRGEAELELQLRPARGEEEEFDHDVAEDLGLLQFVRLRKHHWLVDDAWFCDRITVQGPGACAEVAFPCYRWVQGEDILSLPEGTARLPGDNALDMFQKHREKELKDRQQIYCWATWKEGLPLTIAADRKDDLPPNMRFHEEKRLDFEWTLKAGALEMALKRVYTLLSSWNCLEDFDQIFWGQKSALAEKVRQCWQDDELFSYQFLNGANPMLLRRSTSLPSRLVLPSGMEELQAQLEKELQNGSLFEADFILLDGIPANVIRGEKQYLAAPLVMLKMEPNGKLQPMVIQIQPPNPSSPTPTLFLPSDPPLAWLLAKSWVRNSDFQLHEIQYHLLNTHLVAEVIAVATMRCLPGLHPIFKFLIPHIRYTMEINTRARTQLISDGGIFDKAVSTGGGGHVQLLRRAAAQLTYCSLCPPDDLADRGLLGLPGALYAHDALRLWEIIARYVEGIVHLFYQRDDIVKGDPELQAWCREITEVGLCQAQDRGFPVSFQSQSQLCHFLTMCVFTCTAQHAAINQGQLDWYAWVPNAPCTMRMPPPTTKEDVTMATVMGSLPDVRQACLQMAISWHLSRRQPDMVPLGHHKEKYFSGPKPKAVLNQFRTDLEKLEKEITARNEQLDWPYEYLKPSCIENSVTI
Procedure, shortened: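 Recombinant human h15-LOX-1 (0.125 μM, 25 mM HEPES pH 7.5, 20 min) or h12-LOX (0.3 μM, pH 8.0, 1 h) reacted at room temperature with 1 μM 14S-HpDHA while oxylipin modulator was titrated (1–100 μM), or with 14S-HpDHA varied alone (1–50 μM). Products were reduced and analysed by LC-MS. Dehydration (epoxide) versus oxygenation product percentages were calculated, N = 3.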

h12-LOX [3] = target: T1, h12-LOX; experiment: Steady-state kinetics of h12-LOX
h15-LOX-1 [4] = target: T2, h15-LOX-1 (Homo sapiens, UniProt P16050); experiment: Steady-state kinetics of h15-LOX-1; settings: for fold difference of kcat/KM: h15-LOX-1, kcat/KM of enzyme with DHA set to 1 (Table 5)
T2 sequence (P16050 1-662): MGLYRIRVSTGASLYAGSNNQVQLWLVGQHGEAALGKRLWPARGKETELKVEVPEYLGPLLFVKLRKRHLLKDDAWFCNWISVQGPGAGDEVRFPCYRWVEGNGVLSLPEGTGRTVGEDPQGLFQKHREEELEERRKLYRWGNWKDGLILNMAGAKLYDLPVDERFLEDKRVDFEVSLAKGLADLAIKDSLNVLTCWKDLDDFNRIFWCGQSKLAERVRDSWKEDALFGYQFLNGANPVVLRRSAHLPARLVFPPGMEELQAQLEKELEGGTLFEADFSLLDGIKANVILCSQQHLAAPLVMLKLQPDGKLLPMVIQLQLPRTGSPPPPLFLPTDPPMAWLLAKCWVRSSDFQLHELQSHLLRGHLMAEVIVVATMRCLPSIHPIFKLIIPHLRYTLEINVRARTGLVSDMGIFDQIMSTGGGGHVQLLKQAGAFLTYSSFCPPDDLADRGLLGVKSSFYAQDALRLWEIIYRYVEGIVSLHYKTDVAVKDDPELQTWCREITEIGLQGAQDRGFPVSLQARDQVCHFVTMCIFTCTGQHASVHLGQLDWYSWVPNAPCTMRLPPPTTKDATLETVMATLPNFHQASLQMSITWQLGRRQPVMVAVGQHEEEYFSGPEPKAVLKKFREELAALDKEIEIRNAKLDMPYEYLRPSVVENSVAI

h15-LOX-1 [5] = target: T2, h15-LOX-1; experiment: Product analysis of h15-LOX-1 reactions; assay type: biochemical
Procedure, shortened: (§1)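 h15-LOX-1 (0.125 μM, pH 7.5) or h12-LOX (0.300 μM, pH 8.0) was reacted in 25 mM HEPES at room temperature under ambient O2. Substrates were 10 μM DHA for 1 min (monitored at 234 nm) or 1 μM 14S-HpDHA for 20 min (h15-LOX-1) or 1 h (h12-LOX) (monitored at 270 nm). Reactions were quenched with acetic acid, spiked with d5-maresin-1, extracted into DCM and background-subtracted against a no-enzyme control. Split samples were run with or without trimethyl phosphite reduction. Products were identified by C18 LC-MS/MS (qTOF), N = 3.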

h15-LOX-1 [6] = target: T2, h15-LOX-1; settings: h15-LOX-1 with AA, obtained previously ref 22; cited from earlier work
M2-polarized macrophages = M2-polarized macrophages challenged by inhibitor ref 44; cited from earlier work
h12-LOX [7] = target: T1, h12-LOX; experiment: Product analysis of h12-LOX reactions; assay type: biochemical
Procedure, shortened: as §1

human platelets [8] = experiment: Ex vivo platelet incubation and lipidomics; assay type: cell-based; settings: human platelets + DHA, with inhibitor; data not shown
[9] = substrate: CCCCC/C=C\C/C=C\C/C=C\C/C=C\CCCC(=O)O; experiment: purified protein, by the assay type; settings: other: h12-LOX + substrate, 25 mM HEPES pH 8.0, RT
[10] = substrate: CC/C=C\C/C=C\C/C=C\C/C=C\C/C=C\C/C=C\CCC(=O)O; experiment: purified protein, by the assay type
[11] = h12-LOX + substrate, 25 mM HEPES pH 8.0, RT
[12] = h15-LOX-1 + substrate, 25 mM HEPES pH 7.5, RT
[13] = other: h12-LOX + substrate, 25 mM HEPES pH 8.0, RT
[14] = other: h15-LOX-1 + substrate, 25 mM HEPES pH 7.5, RT

Molecule: CC/C=C\C/C=C\C[C@H](O)/C=C/C=C\C=C\[C@@H](O)C/C=C\CCC(=O)O [7S,14S-EZE-diHDHA, 7S,14S-dihydroxy-4Z,8E,10Z,12E,16Z,19Z-docosahexaenoic acid]
concentration required to completely inhibit platelet aggregation (human platelets [1]): 5 to 10 µM

allosteric effect on epoxidation (h12-LOX [2]; titration of modulator): no allosteric effect
Molecule: CCCCC/C=C\C[C@H](O)/C=C/C=C\C/C=C\CCCC(=O)O [12S-HETE, 12S-hydroxy-5Z,8Z,10E,14Z-eicosatetraenoic acid, reference compound]

Molecule: CCCCC/C=C\C[C@H](O)/C=C/C=C\CCCCCCC(=O)O [12S-HETrE, 12S-hydroxy-8Z,10E,14Z-eicosatrienoic acid, reference compound]
concentration required to completely inhibit platelet aggregation (human platelets [1]): 5 to 10 µM

Km (h12-LOX [3]; [11]): 210 ± 70 µM
kcat (h12-LOX [3]; [11]): 0.17 ± 0.03 s⁻¹
Km (h15-LOX-1 [4]; [12]): 18 ± 4 µM
kcat (h15-LOX-1 [4]; [12]): 0.57 ± 0.01 s⁻¹
fold difference of kcat/KM (h15-LOX-1 [4]): −13
Molecule: CC/C=C\C/C=C\C[C@H](O)/C=C/C=C\C/C=C\C/C=C\CCC(=O)O [14S-HDHA, 14S-hydroxy-4Z,7Z,10Z,12E,16Z,19Z-docosahexaenoic acid]

epoxidation product at end of titration (h12-LOX [2]; titration with modulator, 72.0% at start): 5.0%
Molecule: CC/C=C\C/C=C\C[C@H](O)/C=C/C=C\C/C=C\CCCCCC(=O)O [14S-HDPAω-3, 14S-hydroxy-7Z,10Z,12E,16Z,19Z-docosapentaenoic acid]

product profile: ω-9 oxylipin 12S-HETE / 12S-HpETE (h15-LOX-1 [5]; h15-LOX-1 + AA): 10%
Molecule: CCCCC/C=C\C/C=C\C/C=C\C/C=C\CCCC(=O)O [AA, arachidonic acid]
Km (h15-LOX-1 [6]): 2.7 ± 0.3 µM
kcat (h15-LOX-1 [6]): 5.3 ± 0.4 s⁻¹

Molecule: O=C(Nc1ccc(F)cc1Cl)c1n[nH]c(Cl)c1Cl [BLX-3887]
decrease of 14S-HDHA production (M2-polarized macrophages): 45%
decrease of maresin production (M2-polarized macrophages): 70%

14S-HpDHA biosynthetic flux (h12-LOX [3]; h12-LOX + DHA, B.F. = kcat/KM * % product): 11
fold difference of kcat/KM (h12-LOX [3]; h12-LOX, kcat/KM of enzyme with DHA set to 1 (Table 5)): 1.0
kcat/KM of h12-LOX greater than that of h15-LOX-1 (h12-LOX [3]; substrate DHA): 39 fold
product profile: 11S-HpDHA (ω-12) (h12-LOX [7]; h12-LOX + 10 μM DHA, 1 min): 19% and 19 ± 3%
product profile: 14S-HpDHA (ω-9) (h12-LOX [7]; h12-LOX + 10 μM DHA, 1 min): 81% and 81 ± 3%
product profile: 17S-HpDHA (ω-6) (h12-LOX [7]; h12-LOX + 10 μM DHA, 1 min): <1.0%
14S-HpDHA product selectivity of h12-LOX greater than that of h15-LOX-1 (h12-LOX [7]; substrate DHA): 2 fold
fold difference of 14S-HpDHA biosynthetic flux (h15-LOX-1 [4]; h15-LOX-1 + DHA): 1.0
14S-HpDHA biosynthetic flux (h15-LOX-1 [4]; h15-LOX-1 + DHA, B.F. = kcat/KM * % product): 0.14
fold difference of kcat/KM (h15-LOX-1 [4]): 1.0
product profile: 11S-HpDHA (ω-12) (h15-LOX-1 [5]; h15-LOX-1 + 10 μM DHA, 1 min): 12% and 12 ± 1%
product profile: 14S-HpDHA (ω-9) (h15-LOX-1 [5]; h15-LOX-1 + 10 μM DHA, 1 min): 40 ± 1%
product profile: 17S-HpDHA (ω-6) (h15-LOX-1 [5]; h15-LOX-1 + 10 μM DHA, 1 min): 46% and 46 ± 1%
Molecule: CC/C=C\C/C=C\C/C=C\C/C=C\C/C=C\C/C=C\CCC(=O)O [DHA, docosahexaenoic acid]

Molecule: COc1cccc(CNc2ccc(S(=O)(=O)Nc3nc4ccccc4s3)cc2)c1O [ML355]
reduction of 14S-HDHA and 11S-HDHA production (human platelets [8]): approximately 70%

Molecule: CC/C=C\C/C=C\C[C@H](O)\C=C/C=C/C=C/[C@H](O)C/C=C\CCC(=O)O [MaR-1, 7R,14S-dihydroxy-4Z,8E,10E,12Z,16Z,19Z-docosahexaenoic acid, reference compound]
concentration required to completely inhibit platelet aggregation (human platelets [1]): 5 to 10 µM

B1: h12-LOX (Homo sapiens) (protein)
chain: MGRYRIRVATGAWLFSGSYNRVQLWLVGTRGEAELELQLRPARGEEEEFDHDVAEDLGLLQFVRLRKHHWLVDDAWFCDRITVQGPGACAEVAFPCYRWVQGEDILSLPEGTARLPGDNALDMFQKHREKELKDRQQIYCWATWKEGLPLTIAADRKDDLPPNMRFHEEKRLDFEWTLKAGALEMALKRVYTLLSSWNCLEDFDQIFWGQKSALAEKVRQCWQDDELFSYQFLNGANPMLLRRSTSLPSRLVLPSGMEELQAQLEKELQNGSLFEADFILLDGIPANVIRGEKQYLAAPLVMLKMEPNGKLQPMVIQIQPPNPSSPTPTLFLPSDPPLAWLLAKSWVRNSDFQLHEIQYHLLNTHLVAEVIAVATMRCLPGLHPIFKFLIPHIRYTMEINTRARTQLISDGGIFDKAVSTGGGGHVQLLRRAAAQLTYCSLCPPDDLADRGLLGLPGALYAHDALRLWEIIARYVEGIVHLFYQRDDIVKGDPELQAWCREITEVGLCQAQDRGFPVSFQSQSQLCHFLTMCVFTCTAQHAAINQGQLDWYAWVPNAPCTMRMPPPTTKEDVTMATVMGSLPDVRQACLQMAISWHLSRRQPDMVPLGHHKEKYFSGPKPKAVLNQFRTDLEKLEKEITARNEQLDWPYEYLKPSCIENSVTI
Km [9]: 0.95 ± 0.1 µM
kcat [9]: 18 ± 0.8 s⁻¹
kcat/Km [9]: 1.9e+07 ± 2e+06 M⁻¹ s⁻¹
Km [10, 13]: 0.90 ± 0.06 µM
kcat [10, 13]: 13 ± 0.2 s⁻¹
kcat/Km [10, 13]: 1.4e+07 ± 800000 M⁻¹ s⁻¹

B2: h15-LOX-1 (Homo sapiens) (protein)
chain: MGLYRIRVSTGASLYAGSNNQVQLWLVGQHGEAALGKRLWPARGKETELKVEVPEYLGPLLFVKLRKRHLLKDDAWFCNWISVQGPGAGDEVRFPCYRWVEGNGVLSLPEGTGRTVGEDPQGLFQKHREEELEERRKLYRWGNWKDGLILNMAGAKLYDLPVDERFLEDKRVDFEVSLAKGLADLAIKDSLNVLTCWKDLDDFNRIFWCGQSKLAERVRDSWKEDALFGYQFLNGANPVVLRRSAHLPARLVFPPGMEELQAQLEKELEGGTLFEADFSLLDGIKANVILCSQQHLAAPLVMLKLQPDGKLLPMVIQLQLPRTGSPPPPLFLPTDPPMAWLLAKCWVRSSDFQLHELQSHLLRGHLMAEVIVVATMRCLPSIHPIFKLIIPHLRYTLEINVRARTGLVSDMGIFDQIMSTGGGGHVQLLKQAGAFLTYSSFCPPDDLADRGLLGVKSSFYAQDALRLWEIIYRYVEGIVSLHYKTDVAVKDDPELQTWCREITEIGLQGAQDRGFPVSLQARDQVCHFVTMCIFTCTGQHASVHLGQLDWYSWVPNAPCTMRLPPPTTKDATLETVMATLPNFHQASLQMSITWQLGRRQPVMVAVGQHEEEYFSGPEPKAVLKKFREELAALDKEIEIRNAKLDMPYEYLRPSVVENSVAI
Km [10, 14]: 6.7 ± 3 µM
kcat [10, 14]: 2.4 ± 0.6 s⁻¹
kcat/Km [10, 14]: 360000 ± 100000 M⁻¹ s⁻¹
